The values below come from ChEMBL document CHEMBL1153988 (J Med Chem, 2009).

Data set [1] concerns Mus musculus. The experiment in a line: Anticonvulsant activity in CF1 albino mouse assessed as protection against maximal electroshock-induced seizures at 300 mg/kg, ip after 4 hrs. In kind it is functional, organism-based. More on the design: dose 300 mg/kg. In short, it runs like this:
(§1)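 Adult male CF no. 1 albino mice (18-25 g). Test compound suspended in 0.5% methylcellulose and given intraperitoneally at 0.01 mL/g body weight. Maximal electroshock challenge at the stated time. Read-out is the number of animals protected over the number tested; neurotoxicity is scored in parallel.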
Background: Protection in the maximal electroshock model is a classic sign of anticonvulsant action.

Data set [2] has as its system Mus musculus. The experiment in a line: Anticonvulsant activity in CF1 albino mouse assessed as protection against scMet-induced seizures at 300 mg/kg, ip after 0.5 hrs. In kind it is functional, organism-based. Also on record: dose 300 mg/kg. The procedure, abridged:
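Adult male CF no. 1 albino mice (18-25 g) dosed intraperitoneally with compound suspended in 0.5% methylcellulose (0.01 mL/g). Convulsant challenge given subcutaneously as a 0.85% pentylenetetrazol solution in 0.9% saline. Read-out is animals protected over animals tested, with neurotoxicity scored in parallel.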

The subject of data set [3] is Rattus norvegicus. The data set is described as follows: Anticonvulsant activity in albino Sprague-Dawley rat assessed as protection against maximal electroshock-induced seizures at 50 mg/kg, po after 4 hrs. In kind it is functional, organism-based. Also on record: dose 50 mg/kg. In short, it runs like this:
(§2)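 Adult male Sprague-Dawley albino rats (100-150 g) dosed orally with compound suspended in 0.5% methylcellulose (0.04 mL per 10 g). Maximal electroshock challenge at the stated time. Protection is scored in 25% steps as the fraction of animals protected, with neurotoxicity recorded in parallel.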

The test system of data set [4] is Mus musculus. The experiment in a line: Anticonvulsant activity in CF1 albino mouse assessed as protection against maximal electroshock-induced seizures at 60 mg/kg, ip. In kind it is functional, organism-based. More on the design: dose 60 mg/kg. In short, it runs like this:
as §1

For data set [5], the system named is Mus musculus. The experiment in a line: Neurotoxicity in CF1 albino mouse assessed as minimal motor impairment at 60 mg/kg, ip. In kind it is toxicity, organism-based. Also on record: dose 60 mg/kg, route intraperitoneal. Conditions: in vivo. The procedure, abridged:
(§3)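 Male CF no. 1 albino mice (18-25 g) received a single ip dose as a suspension in 0.5% methylcellulose. The read-out was the number of animals showing neurotoxicity (minimal motor impairment) over the number tested.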

The subject of data set [6] is Mus musculus. The experiment in a line: Neurotoxicity in CF1 albino mouse assessed as minimal motor impairment at 150 mg/kg, ip. Conditions: in vivo. In kind it is toxicity, organism-based. Also on record: dose 150 mg/kg, route intraperitoneal. The procedure, abridged:
as §3

The test system of data set [7] is Mus musculus. The data set is described as follows: Anticonvulsant activity in CF1 albino mouse assessed as protection against 32 mA-current-induced seizure at 130 mg/kg, ip by 6Hz psychomotor seizure test. In kind it is functional, organism-based. More on the design: dose 130 mg/kg. In short, it runs like this: (§4)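 6 Hz psychomotor seizure test in male CF no. 1 mice, with compound given ip as a 0.5% methylcellulose suspension. Groups of 8 animals per dose. The 32 mA test used 25, 70 and 130 mg/kg; the 44 mA test used 25, 50, 75 and 100 mg/kg. ED50 and 95% confidence interval were obtained by probit analysis.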

Data set [8] has as its system Mus musculus. The experiment in a line: Anticonvulsant activity in CF1 albino mouse assessed as protection against 44 mA-current-induced seizure at 25 mg/kg, ip by 6Hz psychomotor seizure test. Also on record: dose 25 mg/kg. In kind it is functional, organism-based. The procedure, abridged:
as §4

For data set [9], the species on record is Rattus norvegicus. The experiment in a line: Protective index, ratio of TD50 for albino Sprague-Dawley rat to ED50 for scMet-induced albino Sprague-Dawley rat seizure model. In kind it is functional. The procedure, abridged: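 Protective index is the rat TD50 (minimal motor impairment) divided by the ED50 in the MES or sc pentylenetetrazol test. Male Sprague-Dawley rats were dosed orally in 0.5% methylcellulose, and both values came from probit analysis.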

The test system of data set [10] is Rattus norvegicus. The experiment in a line: Anticonvulsant activity in albino Sprague-Dawley rat assessed as protection against maximal electroshock-induced seizures at 100 mg/kg, po. In kind it is functional, organism-based. Also on record: dose 100 mg/kg. In short, it runs like this:
as §2

Data set [11] deals with Rattus norvegicus. The data set is described as follows: Anticonvulsant activity in ip dosed albino Sprague-Dawley rat assessed as protection against pilocarpine-induced status epilepticus. In kind it is functional. In short, it runs like this:
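Rat pilocarpine-induced status model: drug was given either at the first stage III seizure (time 0) or 30 min after status induction, […]. Seizure severity was scored on the Racine scale as protection or no protection. Time 0 used 12, 25, 50 and 100 mg/kg with 8 rats per dose. The 30 min arm used 50, 75 and 100 mg/kg with 7, 6 and 7 rats. ED50 was calculated.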

In data set [12] the test system is Rattus norvegicus. The data set is described as follows: Anticonvulsant activity in albino Sprague-Dawley rat assessed as protection against pilocarpine-induced status epilepticus dosed ip after 30 mins of pilocarpine induction. In kind it is functional. Conditions: 0.5 h. The procedure, abridged:
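Rat pilocarpine status epilepticus model. Compound is given 30 min after pilocarpine status induction, or after the first stage III seizure. Seizure severity is rated on the Racine scale and scored as protection or no protection. Doses of 50, 75 and 100 mg/kg were used, with 7, 6 and 7 rats respectively. ED50 was derived by probit analysis.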

Data set [13] concerns Mus musculus. The experiment in a line: Teratogenic effect in SWV mouse assessed as number of implants at 671 mg/kg, ip administered on morning of day 8 of gestation. In kind it is toxicity, organism-based. More on the design: dose 671 mg/kg, route intraperitoneal. Particulars: in vivo. The procedure, abridged:
(§5)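 Inbred SWV mouse strain highly susceptible to VPA-induced neural tube defects. Each dam received a single ip injection on gestation day 8.5, dosed within 1.8-4.2 mmol/kg, against a control of 25% aqueous Cremophor EL. Groups were compared with the control, and with the matched VPA sodium-salt dose, by Fisher's exact test (p < 0.05).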

In data set [14] the test system is Mus musculus. The data set is described as follows: Teratogenic effect in SWV mouse assessed as number of implants at 336 mg/kg, ip administered on morning of day 8 of gestation. In kind it is toxicity, organism-based. Also on record: dose 336 mg/kg, route intraperitoneal. Conditions: in vivo. The procedure, abridged: as §5

Each structure is given as a SMILES string. Calls of active or inactive are those of the source. The calls are words filed in the database; no cut-off is given here.

Usually ED50 stands for the midpoint of the dose-response relation. Turning to `CC1(C)C(C)(C)C1(F)C(N)=O`, the Activity result in the data set on Mus musculus [1] is “Non-toxic”; in the data set on Mus musculus [2] it was “Toxic”; in the data set on Mus musculus [5] it was “Non-toxic”; with Mus musculus [6], “Toxic”; in the data set with Mus musculus [13] it was 55; in the data set on Mus musculus [14], 112. Moreover, the outcome in the data set with Rattus norvegicus [3], with Mus musculus [4], in the data set with Mus musculus [8] and in the data set on Rattus norvegicus [10] was inactive. In addition, the outcome in the data set with Mus musculus [7] was Active. Also, the PI in the data set filed under Rattus norvegicus [9] came out at 20. Further, the median effective dose (ED50) with Rattus norvegicus [11] is 23 mg/kg; with Rattus norvegicus [12], 80 mg/kg.
